Source: ChEMBL document CHEMBL1124186, “Synthesis and evaluation of tylosin-related macrolides modified at the aldehyde function: a new series of orally effective antibiotics” (1988)
Values after ≈ are worked out from the molar mass of the structure shown.

Tests used:
[1] = tested on: Haemophilus influenzae; assay: In vitro antimicrobial activity against Haemophilus influenzae.; assay type: functional
[2] = tested on: Staphylococcus aureus; assay: In vitro antimicrobial activity against Staphylococcus aureus X1; assay type: functional
[3] = tested on: Streptococcus pyogenes; assay: Anti microbial activity against Streptococcus pyogenes; assay type: functional
[4] = tested on: Streptococcus pyogenes; assay: In vivo effective dose against experimental infections in rodent caused by Streptococcus pyogenes C203 when administered sc; assay type: functional
[5] = tested on: Streptococcus pyogenes; assay: Activity against Streptococcus pyogenes C203 when administered orally; assay type: functional; settings: po
Method in brief: (§1)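 Mouse protection test: infected mice were dosed twice, at 1 and 5 h postinfection, either subcutaneously or orally. […] The result is expressed as ED50 in mg/kg × 2.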

[6] = tested on: Streptococcus pyogenes; assay: Activity against Streptococcus pyogenes C203 when administered sc; assay type: functional; method in brief: as §1
[7] = tested on: Streptococcus pneumoniae; assay: In vitro antimicrobial activity against Streptococcus pneumoniae; assay type: functional
[8] = tested on: Staphylococcus epidermidis; assay: In vitro antimicrobial activity against Staphylococcus epidermidis EPI1; assay type: functional
[9] = tested on: Streptococcus pyogenes; assay: In vitro antimicrobial activity against Streptococcus pyogenes C203; assay type: functional
[10] = tested on: Streptococcus pyogenes; assay: In vivo effective dose against experimental infections in rodent caused by Streptococcus pyogenes C203 when administered orally; assay type: functional; settings: po
[11] = tested on: Haemophilus influenzae; assay: In vitro antimicrobial activity against aerobic bacteria Haemophilus influenzae 76; assay type: functional
[12] = tested on: Haemophilus influenzae; assay: In vitro antimicrobial activity against aerobic bacteria Haemophilus influenzae MX366,; assay type: functional
[13] = tested on: Mus musculus; assay: Peripheral plasma levels in mice after oral administration of 50 mg/kg dose for 2 hr; assay type: functional, organism-based; design: dose 50 mg/kg
Method in brief: (§2)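 Mice were given the compound orally and sampled for peripheral plasma at each time point. Plasma was assayed microbiologically against Micrococcus luteus seeded in Antibiotic Medium 1. Inhibition zone sizes were read, and concentrations were calculated from each compound's own standard curve. Each value is the mean of five mice per time point.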

[14] = tested on: Mus musculus; assay: Peripheral plasma levels in mice after oral administration of 100 mg/kg dose for 4 hr; assay type: functional, organism-based; design: dose 100 mg/kg; method in brief: as §2
[15] = tested on: Mus musculus; assay: Peripheral plasma levels in mice after oral administration of 50 mg/kg dose for 0.25 hr; assay type: functional, organism-based; design: dose 50 mg/kg; method in brief: as §2
[16] = tested on: Mus musculus; assay: Peripheral plasma levels in mice after oral administration of 100 mg/kg dose for 0.25 hr; assay type: functional, organism-based; design: dose 100 mg/kg; method in brief: as §2
[17] = tested on: Mus musculus; assay: Peripheral plasma levels in mice after oral administration of 100 mg/kg dose for 0.5 hr; assay type: functional, organism-based; design: dose 100 mg/kg; method in brief: as §2
[18] = tested on: Mus musculus; assay: Peripheral plasma levels in mice after oral administration of 100 mg/kg dose for 1 hr; assay type: functional, organism-based; design: dose 100 mg/kg; method in brief: as §2
[19] = tested on: Mus musculus; assay: Peripheral plasma levels in mice after oral administration of 100 mg/kg dose for 2 hr; assay type: functional, organism-based; design: dose 100 mg/kg; method in brief: as §2
[20] = tested on: Mus musculus; assay: Peripheral plasma levels in mice after oral administration of 50 mg/kg dose for 1 hr; assay type: functional, organism-based; design: dose 50 mg/kg; method in brief: as §2
[21] = tested on: Rattus norvegicus; assay: Peripheral plasma levels in rats after oral administration of 100 mg/kg dose for 0.25 hr; assay type: functional, organism-based; design: dose 100 mg/kg
Method in brief: (§3)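 Rats received 100 mg/kg orally and were sampled for peripheral plasma. Concentrations were measured by Micrococcus luteus agar-diffusion microbiological assay in Antibiotic Medium 1, with zone sizes converted using the standard curve for the appropriate compound. Each value is the average of three rats per time point.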

[22] = tested on: Rattus norvegicus; assay: Peripheral plasma levels in rats after oral administration of 100 mg/kg dose for 0.5 hr; assay type: functional, organism-based; design: dose 100 mg/kg; method in brief: as §3
[23] = tested on: Rattus norvegicus; assay: Peripheral plasma levels in rats after oral administration of 100 mg/kg dose for 1 hr; assay type: functional, organism-based; design: dose 100 mg/kg; method in brief: as §3
[24] = tested on: Rattus norvegicus; assay: Peripheral plasma levels in rats after oral administration of 100 mg/kg dose for 2 hr; assay type: functional, organism-based; design: dose 100 mg/kg; method in brief: as §3
[25] = tested on: Rattus norvegicus; assay: Peripheral plasma levels in rats after oral administration of 100 mg/kg dose for 4 hr; assay type: functional, organism-based; design: dose 100 mg/kg; method in brief: as §3
[26] = tested on: Streptococcus; assay: In vitro antimicrobial activity against aerobic bacteria Streptococcus B 14; assay type: functional
[27] = tested on: Streptococcus; assay: In vitro antimicrobial activity against aerobic bacteria Streptococcus B 8; assay type: functional
[28] = tested on: Streptococcus; assay: In vitro antimicrobial activity against aerobic bacteria Streptococcus C 24; assay type: functional
[29] = tested on: Streptococcus; assay: In vitro antimicrobial activity against aerobic bacteria Streptococcus D 8043; assay type: functional
[30] = tested on: Streptococcus; assay: In vitro antimicrobial activity against aerobic bacteria Streptococcus D 9960; assay type: functional
[31] = tested on: Streptococcus; assay: In vitro antimicrobial activity against aerobic bacteria Streptococcus G Kruder; assay type: functional; settings: Streptococcus; read-out: MIC
[32] = tested on: Staphylococcus epidermidis; assay: In vitro antimicrobial activity against aerobic bacteria Streptococcus epi 270; assay type: functional
[33] = tested on: Staphylococcus aureus; assay: In vitro antimicrobial activity against aerobic bacteria Staphylococcus aureus 513E; assay type: functional
[34] = tested on: Staphylococcus aureus; assay: In vitro antimicrobial activity against aerobic bacteria Staphylococcus aureus V140,; assay type: functional
[35] = tested on: Staphylococcus aureus; assay: In vitro antimicrobial activity against aerobic bacteria Staphylococcus aureus V41; assay type: functional
[36] = tested on: Staphylococcus aureus; assay: In vitro antimicrobial activity against aerobic bacteria Staphylococcus aureus X400; assay type: functional
[37] = tested on: Streptococcus pyogenes; assay: In vivo effective dose xperimental infections in rodent caused by Streptococcus pyogenes C203 when administered sc; assay type: functional
[38] = tested on: Streptococcus pneumoniae; assay: In vitro antimicrobial activity against aerobic bacteria Streptococcus pneumoniae B1-438; assay type: functional, streptococcus pneum
[39] = tested on: Streptococcus sanguinis; assay: In vitro antimicrobial activity against aerobic bacteria Streptococcus sanguis MX132; assay type: functional
[40] = tested on: Staphylococcus epidermidis; assay: In vitro antimicrobial activity against aerobic bacteria Streptococcus epi 222; assay type: functional
[41] = tested on: Enterococcus faecium; assay: In vitro antimicrobial activity against Streptococcus faecium X66; assay type: functional, streptococcus fae-cium
[42] = tested on: Streptococcus viridans; assay: In vitro antimicrobial activity against aerobic bacteria Streptococcus viridans 9943; assay type: functional
[43] = tested on: Streptococcus; assay: In vitro antimicrobial activity against aerobic bacteria Streptococcus B 5; assay type: functional
[44] = tested on: Staphylococcus aureus; assay: In vitro antimicrobial activity against aerobic bacteria Staphylococcus aureus V135; assay type: functional
[45] = tested on: Mus musculus; assay: Peripheral plasma levels in mice after oral administration of 50 mg/kg dose for 0.5 hr; assay type: functional, organism-based; design: dose 50 mg/kg; method in brief: as §2
[46] = tested on: Streptococcus; assay: In vitro antimicrobial activity against aerobic bacteria Streptococcus D 2041; assay type: functional

## CC[C@H]1OC(=O)C[C@@H](O)[C@H](C)[C@@H](O[C@@H]2O[C@H](C)[C@@H](O[C@H]3C[C@@](C)(O)[C@@H](O)[C@H](C)O3)[C@H](N(C)C)[C@H]2O)[C@@H](C)C[C@@H](C)C(=O)/C=C/C(C)=C/[C@@H]1CO[C@@H]1O[C@H](C)[C@@H](O)[C@@H](OC)[C@H]1OC [DEFORMYLTYLOSIN]
[1]
  MIC: 128 µg/mL (≈ 144 µM)
[2]
  MIC: 0.5 µg/mL (≈ 0.563 µM)
[3]
  MIC: 1 µg/mL (≈ 1.13 µM)
[4]
  ED50: 2 mg/kg
[5]
  ED50: 12 mg/kg
[6]
  ED50: 2 mg/kg
[7]
  MIC: 32 µg/mL (≈ 36 µM)
[8]
  MIC: 1 µg/mL (≈ 1.13 µM)
[9]
  MIC: 1 µg/mL (≈ 1.13 µM)
[10]
  ED50: 12 mg/kg

## CC[C@H]1OC(=O)C[C@@H](O)[C@H](C)[C@@H](O[C@@H]2O[C@H](C)[C@@H](O[C@H]3C[C@@](C)(O)[C@@H](O)[C@H](C)O3)[C@H](N(C)C)[C@H]2O)[C@@H](CCOc2ccccc2)C[C@@H](C)C(=O)/C=C/C(C)=C/[C@@H]1CO[C@@H]1O[C@H](C)[C@@H](O)[C@@H](OC)[C@H]1OC
[11]
  MIC: > 128 µg/mL
[12]
  MIC: 128 µg/mL (≈ 129 µM)
[1]
  MIC: > 128 µg/mL
[13]
  Concentration: 1.2 µg/mL
[14]
  Concentration: 3.5 µg/mL
[15]
  Concentration: 1.6 µg/mL
[16]
  Concentration: 7.9 µg/mL
[17]
  Concentration: 7.4 µg/mL
[18]
  Concentration: 6 µg/mL
[19]
  Concentration: 4 µg/mL
[20]
  Concentration: 2.3 µg/mL
[21]
  Concentration: 0.2 µg/mL
[22]
  Concentration: 0.6 µg/mL
[23]
  Concentration: 2 µg/mL
[24]
  Concentration: 2.7 µg/mL
[25]
  Concentration: 2.6 µg/mL
[26]
  MIC: 128 µg/mL (≈ 129 µM)
[27]
  MIC: 128 µg/mL (≈ 129 µM)
[28]
  MIC: 1 µg/mL (≈ 1.01 µM)
[29]
  MIC: 128 µg/mL (≈ 129 µM)
[30]
  MIC: 128 µg/mL (≈ 129 µM)
[31]
  MIC: > 128 µg/mL
[32]
  MIC: > 128 µg/mL
[2]
  MIC: 1 µg/mL (≈ 1.01 µM)
[33]
  MIC: 1 µg/mL (≈ 1.01 µM)
[34]
  MIC: 2 µg/mL (≈ 2.01 µM)
[35]
  MIC: 1 µg/mL (≈ 1.01 µM)
[36]
  MIC: 2 µg/mL (≈ 2.01 µM)
[37]
  ED50: > 6.3 mg/kg
[38]
  MIC: > 128 µg/mL
[39]
  MIC: 8 µg/mL (≈ 8.05 µM)
[8]
  MIC: 1 µg/mL (≈ 1.01 µM)
[40]
  MIC: 1 µg/mL (≈ 1.01 µM)
[41]
  MIC: 128 µg/mL (≈ 129 µM)
[9]
  MIC: 2 µg/mL (≈ 2.01 µM)
[42]
  MIC: > 128 µg/mL
[43]
  MIC: 128 µg/mL (≈ 129 µM)
[44]
  MIC: 1 µg/mL (≈ 1.01 µM)
[45]
  Concentration: 2 µg/mL
[46]
  MIC: > 128 µg/mL
